Laboratory results from ChEMBL document CHEMBL1122043, “A new class of nitrosoureas. 4. Synthesis and antitumor activity of disaccharide derivatives of 3,3-disubstituted 1-(2-chloroethyl)-1-nitrosoureas” (J Med Chem, 1982).

What was measured:
[1] = […] required for antitumor activity against Ehrlich ascites carcinoma cells in […] mice.; type: functional, Mus musculus
[2] = Therapeutic index value for anti-L1210 activity.; details: mouse; for selectivity ratio: read-out: TI
Method in brief: (§1)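 Mice were male BDF1 inoculated ip with 10^5 L1210 cells. Ip treatment began 24 h later. Therapeutic ratio = OD/ILS30. ILS30 is the daily dose giving a 30% increase in life-span over control. OD is the daily dose giving the maximum increase in life-span.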

[3] = Therapeutic index value for anti-Ehrlich activity.; details: mouse; for selectivity ratio: read-out: TI
Method in brief: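 Ehrlich ascites cells (10^6) were inoculated ip into 5 female ICR mice. Ip dosing began 24 h later and was given once daily for 5 days. Therapeutic ratio = MTD/MED. MED is the minimum dose giving 100% inhibition of tumor growth. MTD is the maximum dose giving 100% inhibition without mouse deaths.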

L1210 [4] = assay: Antitumor activity against Leukemia L1210 cells in male BDF1 mice at the dose of 200 mg/kg/day x5 (i.p.) expressed as maximal increase in life-span; type: functional, Mus musculus; details: route intraperitoneal
Method in brief: (§2)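 L1210 leukemia cells (10^5) given ip to male BDF1 mice. Ip dosing started 24 h after inoculation and was given once daily for 5 days. Life-span increase was calculated as ILS (%) = (T/C-1) × 100. Optimal dose was the daily dose giving the maximum increase in life-span.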

L1210 [5] = assay: Antitumor activity against Leukemia L1210 cells in male BDF1 mice at the dose of 100 mg/kg/day x5 (i.p.) expressed as maximal increase in life-span; type: functional, Mus musculus; details: route intraperitoneal; method in brief: as §2
L1210 [6] = assay: Antitumor activity against Leukemia L1210 cells in male BDF1 mice at the dose of 230 mg/kg/day x1 (i.p.) expressed as maximal increase in life-span; type: functional, Mus musculus; details: route intraperitoneal
Method in brief: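 Male BDF1 mice (six or eight) received 10^5 L1210 cells ip. A single ip dose, in (mg/kg)/day × 1, was given 24 h after inoculation. ILS (%) = (T/C-1) × 100. The optimal dose was the dose giving the maximum increase in life-span.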

L1210 [7] = assay: Antitumor activity against Leukemia L1210 cells in male BDF1 mice at the dose of 200 mg/kg/day x5 (ip) expressed as maximal increase in life-span; type: functional, Mus musculus; method in brief: as §2
[8] = Therapeutic index value for anti L1210 activity; Inactive; method in brief: as §1
L1210 [9] = assay: Antitumor activity against Leukemia L1210 cells in BDF1 mice at the dose of 50 mg/kg/day x5 (i.p.) expressed as maximal increase in life-span; type: functional, Mus musculus; details: route intraperitoneal; method in brief: as §2
L1210 [10] = assay: Antitumor activity against Leukemia L1210 cells in BDF1 mice at the dose of 130 mg/kg/ day *5 (i.p.) expressed as maximal increase in life-span; type: functional, Mus musculus; details: route intraperitoneal; in the assay text read “25 mg/kg/ day” for “130 mg/kg/ day”; method in brief: as §2
L1210 [11] = assay: Antitumor activity against Leukemia L1210 cells in BDF1 mice at the dose of 6.25 mg/kg/day x5 (i.p.) expressed as maximal increase in life-span; type: functional, Mus musculus; details: route intraperitoneal; method in brief: as §2
[12] = Minimum effective dose required for antitumor activity against Ehrlich ascites carcinoma cells in female ICR mice.
L1210 [13] = assay: Antitumor activity against Leukemia L1210 cells in male BDF1 mice at the dose of 6.25 mg/kg/day x5 (i.p.) expressed as maximal increase in life-span; type: functional, Mus musculus; details: route intraperitoneal; method in brief: as §2
L1210 [14] = assay: Antitumor activity against Leukemia L1210 cells in BDF1 mice at the dose of 25 mg/kg/day x1 (i.p.) expressed as maximal increase in life-span; details: route intraperitoneal
[15] = Maximum tolerated dose required antitumor activity against Ehrlich ascites carcinoma cells in female ICR mice.
L1210 [16] = assay: Antitumor activity against Leukemia L1210 cells in BDF1 mice at the dose of 6.25 mg/kg/day x 5 (ip), maximum increase in life-span; type: functional, Mus musculus
Method in brief: (§3)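 Male BDF1 mice were inoculated ip with 10^5 L1210 leukemia cells. Drug was given ip once daily for 5 days, starting 24 h after inoculation. ILS (%) = (T/C-1) × 100. The recorded value is the ILS at the optimal dose, meaning the daily dose giving the maximum increase in life-span.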

L1210 [17] = assay: Antitumor activity against Leukemia L1210 cells in male BDF1 mice at the dose of 25 mg/kg/day x5 (i.p.) expressed as maximal increase in life-span; type: functional, Mus musculus; details: route intraperitoneal; method in brief: as §3
L1210 [18] = assay: Antitumor activity against Leukemia L1210 cells in male BDF1 mice at the dose of 50 mg/kg/day x5 (i.p.) expressed as maximal increase in life-span; type: functional, Mus musculus; details: route intraperitoneal; method in brief: as §2
L1210 [19] = assay: Antitumor activity against Leukemia L1210 cells in male BDF1 mice at the dose of 400 mg/kg/day x5 (i.p.) expressed as maximal increase in life-span; type: functional, Mus musculus; details: route intraperitoneal; method in brief: as §2
L1210 [20] = assay: Antitumor activity against Leukemia L1210 cells in BDF1 mice at the dose of 50 mg/kg/day x 1 (i.p.), ILS30; details: route intraperitoneal
L1210 [21] = assay: Antitumor activity against Leukemia L1210 cells in BDF1 mice at the dose of 400 mg/kg/day x 5 (ip), maximum increase in life-span; type: functional, Mus musculus; method in brief: as §3

SMILES | MED [1] [mg kg-1 5day-1] | selectivity ratio [2] | selectivity ratio [3] | ILS30 (L1210 [5]) | also measured
COCCCN(C(=O)N(CCCl)N=O)C1OC(CO)C(OC2OC(CO)C(O)C(O)C2O)C(O)C1O (stereo unspecified) | 3.12 | 26.7 | 64 | – | ILS30 (L1210 [4]): 7.5
O=NN(CCCl)C(=O)N(CC1CCCCC1)C1OC(CO)C(OC2OC(CO)C(O)C(O)C2O)C(O)C1O (stereo unspecified) | 3.12 | 12.5 | 32 | 8 | –
CC(C)CN(C(=O)N(CCCl)N=O)C1OC(CO)C(OC2OC(CO)C(O)C(O)C2O)C(O)C1O (stereo in doubt; 37) | – | – | – | 1.2 | ILS30 (L1210 [6]): 7.3; TI [3]: 256
CCCCN(C(=O)N(CCCl)N=O)C1OC(CO)C(OC2OC(CO)C(O)C(O)C2O)C(O)C1O (stereo unspecified) | 6.25 | 22.2 | 32 | 4.5 | –
O=NN(CCCl)C(=O)N(CC1CCCO1)C1OC(CO)C(OC2OC(CO)C(O)C(O)C2O)C(O)C1O (stereo unspecified) | 3.12 | 33.3 | 64 | – | ILS30 (L1210 [4]): 6
CC(C)CN(C(=O)N(CCCl)N=O)C1OC(CO)C(OC2OC(CO)C(O)C(O)C2O)C(O)C1O (stereo in doubt; 63) | 100 | – | – | – | ILS30 (L1210 [7]): 160; TI [2]: 1.3; TI [3]: 2
O=NN(CCCl)C(=O)N(CC1CC1)C1OC(CO)C(OC2OC(CO)C(O)C(O)C2O)C(O)C1O (stereo unspecified) | 1.56 | 28.6 | 64 | 3.5 | –
CCCCCCCCCCCCCCCCN(C(=O)N(CCCl)N=O)C1OC(CO)C(OC2OC(CO)C(O)C(O)C2O)C(O)C1O (stereo unspecified) | – | – | 32 | – | TI [8]: Not Active
CN(C(=O)N(CCCl)N=O)C1OC(CO)C(OC2OC(CO)C(O)C(O)C2O)C(O)C1O (stereo unspecified) | – | 11.4 | 32 | 8.8 | –
C=C(C)CN(C(=O)N(CCCl)N=O)C1OC(CO)C(OC2OC(CO)C(O)C(O)C2O)C(O)C1O (stereo unspecified) | 1.56 | 62.5 | 128 | – | ILS30 (L1210 [4]): 3.2
CC(C)CN(C(=O)N(CCCl)N=O)C1OC(CO)C(O)C(O)C1O (stereo unspecified) | – | 50 | – | – | TI [2]: 34.2; ILS30 (L1210 [9]): 1; ILS30 (L1210 [6]): 2.6; ILS30 (L1210 [10]): 0.73
O=NN(CCCl)C(=O)N[C@@H]1O[C@H](CO)[C@@H](O)[C@H](O)[C@H]1O | – | 7.8 | 32 | – | ILS30 (L1210 [11]): 0.8; MED [12]: 0.39 mg kg-1 5day-1; ILS30 (L1210 [13]): 0.8; ILS30 (L1210 [14]): 1.1; MTD [15]: 12.5 mg kg-1 5day-1; ILS max (L1210 [16]): >198.6%
Cc1ncc(CNC(=O)N(CCCl)N=O)c(N)n1 [NIMUSTINE] | – | 9.3 | 8 | – | MED [12]: 3.12 mg kg-1 5day-1; ILS30 (L1210 [17]): 2.9; MTD [15]: 25 mg kg-1 5day-1
O=NN(CCCl)C(=O)N(Cc1ccc(Cl)cc1)C1OC(CO)C(OC2OC(CO)C(O)C(O)C2O)C(O)C1O (stereo unspecified) | 1.56 | 10 | 128 | – | ILS30 (L1210 [4]): 20
C=CCN(C(=O)N(CCCl)N=O)C1OC(CO)C(OC2OC(CO)C(O)C(O)C2O)C(O)C1O (stereo unspecified) | 1.56 | 50 | 64 | 2 | –
CCCCCCN(C(=O)N(CCCl)N=O)C1OC(CO)C(OC2OC(CO)C(O)C(O)C2O)C(O)C1O (stereo unspecified) | – | 3.6 | 32 | – | ILS30 (L1210 [18]): 14
CCC(C)N(C(=O)N(CCCl)N=O)C1OC(CO)C(OC2OC(CO)C(O)C(O)C2O)C(O)C1O (stereo unspecified) | 1.56 | 66.7 | 128 | 1.5 | –
CC(C)CN(C(=O)N(CCCl)N=O)C1OC(COC2OC(CO)C(O)C(O)C2O)C(O)C(O)C1O (stereo unspecified) | – | 1.1 | 1 | – | ILS30 (L1210 [19]): 350
COCCN(C(=O)N(CCCl)N=O)C1OC(CO)C(OC2OC(CO)C(O)C(O)C2O)C(O)C1O (stereo unspecified) | 3.12 | 11.8 | 64 | – | ILS30 (L1210 [4]): 17
C=CCCN(C(=O)N(CCCl)N=O)C1OC(CO)C(OC2OC(CO)C(O)C(O)C2O)C(O)C1O (stereo unspecified) | 1.56 | 64.5 | 128 | – | ILS30 (L1210 [4]): 3.1
O=NN(CCCl)C(=O)NC1CCCCC1 [LOMUSTINE] | – | 5.1 | 4 | – | MED [12]: 12.5 mg kg-1 5day-1; ILS30 (L1210 [17]): 4.9; MTD [15]: 50 mg kg-1 5day-1; ILS30 (L1210 [20]): 9.3 mg/kg
CCOCCN(C(=O)N(CCCl)N=O)C1OC(CO)C(OC2OC(CO)C(O)C(O)C2O)C(O)C1O (stereo unspecified) | 3.12 | 37 | 64 | 2.7 | –
CCCN(C(=O)N(CCCl)N=O)C1OC(CO)C(OC2OC(CO)C(O)C(O)C2O)C(O)C1O (stereo unspecified) | – | 20.4 | 64 | 4.9 | –
CC(C)N(C(=O)N(CCCl)N=O)C1OC(CO)C(OC2OC(CO)C(O)C(O)C2O)C(O)C1O (stereo unspecified) | – | 18.5 | 32 | 5.4 | –
CCCCCN(C(=O)N(CCCl)N=O)C1OC(CO)C(OC2OC(CO)C(O)C(O)C2O)C(O)C1O (stereo unspecified) | 3.12 | 28.6 | 64 | 3.5 | –
CC(=O)OCC1OC(N(CC(C)C)C(=O)N(CCCl)N=O)C(OC(C)=O)C(OC(C)=O)C1COCC1OC(COC(C)=O)C(OC(C)=O)C(OC(C)=O)C1OC(C)=O (stereo unspecified) | – | – | – | – | ILS max (L1210 [21]): 18%
